1 compound from ChEMBL document CHEMBL4732112, “Synthesis and in vitro evaluation of novel spiroketopyrazoles as acetyl-CoA carboxylase inhibitors and potential antitumor agents” (Eur J Med Chem, 2021) can be followed below.

pIC50: −log10 of the molar value.

The subject of assay [1] is HepG2. Briefly: Cell cycle arrest in human HepG2 cells assessed as accumulation at S phase at 10 uM measured after 48 hrs by propidium iodide staining based flow cytometry (reference value: 30.18%). Format: functional. On the technique in general: A flow cytometer gives signals particle by particle.
The subject of assay [2] is HepG2. Briefly: Cell cycle arrest in human HepG2 cells assessed as accumulation at G0/G1 phase at 10 uM measured after 48 hrs by propidium iodide staining based flow cytometry (reference value: 56.24%). Format: functional.
Assay [3] concerns the target T1, Acetyl-CoA carboxylase 1 (Homo sapiens, UniProt Q13085). Briefly: Inhibition of ACC1 in human HepG2 cells assessed as reduction in intracellular triglyceride level at 10 uM measured after 48 hrs by GPO-PAP method relative to control. Format: cell-based. A digest of the protocol: (§1)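 HepG2 cells plated and exposed to the compound at several concentrations for 48 h. Cells washed with PBS, lysed in 1% Triton X-100 and spun 12000 rpm, 4 °C, 15 min. Malonyl-CoA measured by ELISA kit and triglyceride by GPO-POP kit, each normalised to BCA protein. Reported relative to control, mean ± SD, n=3.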

For assay [4], the system named is HepG2. Briefly: Cell cycle arrest in human HepG2 cells assessed as accumulation at G2/M phase at 5 uM measured after 48 hrs by propidium iodide staining based flow cytometry (reference value: 13.58%). It is filed as functional.
In assay [5] the test system is HepG2. Briefly: Cell cycle arrest in human HepG2 cells assessed as accumulation at S phase at 1 uM measured after 48 hrs by propidium iodide staining based flow cytometry (reference value: 30.18%). It is filed as functional.
The subject of assay [6] is HepG2. Briefly: Antiproliferative activity against human HepG2 cells assessed as combination index at 0.7 uM measured after 72 hrs in presence of 1.4 uM doxorubicin by MTT assay. Format: functional.
The target of assay [7] is T1, Acetyl-CoA carboxylase 1. Briefly: Inhibition of recombinant human C-terminal His-tagged ACC1 (1 to 2383 residues) expressed in baculovirus infected Sf9 insect cells at 5 uM preincubated for 15 mins followed by substrate addition and measured after 60 mins by ADP-glo luminescence assay relative to control. Background: In ADP-Glo the light output rises with the ADP produced.

For assay [8], the system named is HepG2. Briefly: Induction of apoptosis in human HepG2 cells assessed as early apoptotic cells at 1 uM measured after 48 hrs by Annexin V-FITC/propidium iodide staining based flow cytometry (reference value: 4.03%). Format: functional. A digest of the protocol: (§2)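 HepG2 cells incubated with the stated concentrations for 48 h, harvested, and stained with Annexin V-FITC and propidium iodide protected from light. Viable, early apoptotic, late apoptotic and necrotic fractions quantified by flow cytometry. Mean ± SD, n=3.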

Assay [9] has as its target T1, Acetyl-CoA carboxylase 1. Briefly: Inhibition of recombinant human C-terminal His-tagged ACC1 (1 to 2383 residues) expressed in baculovirus infected Sf9 insect cells preincubated for 15 mins followed by substrate addition and measured after 60 mins by ADP-glo luminescence assay. The gist of the method: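 Recombinant ACC1 in assay buffer preincubated with inhibitor in DMSO for 15 min at room temperature. Reaction started with substrate mixture and run 60 min at room temperature. Stopped with ADP-Glo reagent for 40 min, then detection reagent for 40 min to convert ADP to ATP, read by luminescence. Mean of two independent experiments.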

The subject of assay [10] is HepG2. Briefly: Antiproliferative activity against human HepG2 cells assessed as combination index at 0.0875 uM measured after 72 hrs in presence of 0.175 uM doxorubicin by MTT assay. It is filed as functional.
The test system of a further assay is A549. Briefly: Antiproliferative activity against human A549 cells assessed as cell growth inhibition after 72 hrs by MTT assay. Format: functional, cell-based. The note with it: A549, 72 h. The gist of the method: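 HepG2, A549 or MDA-MB-231 cells grown in DMEM with 10% FBS and penicillin/streptomycin at 37 °C, 5% CO2. Seeded at 3×10^3 per well, left 24 h, then exposed to a range of concentrations for 72 h. MTT added for 4 h, formazan dissolved in DMSO, absorbance read at 550 nm. Mean ± SD, n=3.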
(Formazan colour is commonly taken as a measure of viable cells.)

Assay [11] relates to HepG2. Briefly: Cell cycle arrest in human HepG2 cells assessed as reduction in cyclin D1 expression measured after 48 hrs by Western blot analysis. It is filed as functional, cell-based. Particulars: dose 1-10 µM. The gist of the method: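 HepG2 cells treated for 48 h and lysed. Lysates cleared at 12000 rpm for 15 min and protein measured by BCA. Run on SDS-PAGE, transferred to PVDF, blocked in 5% BSA, primary antibody at 4 °C overnight, then DyLight 800 secondary. Infrared imaging and densitometry against β-actin. Mean ± SD, n=3.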

The next assay concerns MDA-MB-231. Briefly: Antiproliferative activity against human MDA-MB-231 cells assessed as cell growth inhibition at 10 uM after 72 hrs by MTT assay relative to control. It is filed as functional. Particulars: read-out: GI. A digest of the protocol: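 Cells were DMEM/10% FBS cultures at 37 °C, 5% CO2, seeded at 3×10^3 per well and exposed for 72 h after 24 h attachment. Read-out was MTT with formazan in DMSO and absorbance at 550 nm, expressed as inhibition rate versus control.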

Assay [12] relates to HepG2. Briefly: Induction of apoptosis in human HepG2 cells assessed as late apoptotic cells at 5 uM measured after 48 hrs by Annexin V-FITC/propidium iodide staining based flow cytometry (reference value: 0.19%). Format: functional. The gist of the method: as §2
Assay [13] has as its system HepG2. Briefly: Induction of apoptosis in human HepG2 cells assessed as increase in Bax expression measured after 48 hrs by Western blot analysis. It is filed as functional, cell-based. Particulars: dose 1-10 µM. The gist of the method: (§3)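 Western blots for Bcl-2, Bax, cleaved caspase-3 and cleaved PARP in HepG2 cells after 48 h treatment (1, 5, 10 μM for PARP). Lysates cleared, protein quantified by BCA, run on SDS-PAGE to PVDF, blocked in 5% BSA, primary overnight at 4 °C, DyLight 800 secondary. Infrared scanning and densitometry normalized to β-actin. Mean ± SD, n=3.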

In assay [14] the test system is HepG2. Briefly: Antiproliferative activity against human HepG2 cells assessed as cell viability at 0.5 uM measured after 5 days in presence of 10 uM palmitate by MTT assay relative to control. Format: functional. Particulars: HepG2, 120 h, time 5 day, read-out: Activity. The gist of the method: (§4)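 HepG2 treated with 0.5 μM plus 0, 10 or 25 μM palmitate for 1, 3 and 5 days. Palmitate was complexed with 5% fatty-acid-free BSA from a 5 mM solution, then diluted in serum-free DMEM to final concentration. Viability (% control) by MTT. Mean ± SD, n=3.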

For assay [15], the target named is T1, Acetyl-CoA carboxylase 1. Briefly: Inhibition of ACC1 in human HepG2 cells assessed as reduction in intracellular malonyl-CoA level measured after 48 hrs by ELISA. The note with it: dose 1-10 µM. It is filed as cell-based. A digest of the protocol: as §1
Assay [16] addresses T1, Acetyl-CoA carboxylase 1. Briefly: Inhibition of recombinant human C-terminal His-tagged ACC1 (1 to 2383 residues) expressed in baculovirus infected Sf9 insect cells at 0.1 uM preincubated for 15 mins followed by substrate addition and measured after 60 mins by ADP-glo luminescence assay relative to control.
For assay [17], the system named is HepG2. Briefly: Antiproliferative activity against human HepG2 cells assessed as combination index at 0.35 uM measured after 72 hrs in presence of 0.7 uM doxorubicin by MTT assay. Format: functional.
Assay [18] concerns HepG2. Briefly: Induction of apoptosis in human HepG2 cells assessed as reduction in Bcl2 expression measured after 48 hrs by Western blot analysis. Format: functional, cell-based. The note with it: dose 1-10 µM. A digest of the protocol: as §3
The subject of assay [19] is HepG2. Briefly: Induction of apoptosis in human HepG2 cells assessed as increase in early apoptotic cells measured after 48 hrs by Annexin V-FITC/propidium iodide staining based flow cytometry. Format: functional, cell-based. Particulars: dose 1-10 µM. A digest of the protocol:
as §2

The subject of assay [20] is HepG2. Briefly: Cell cycle arrest in human HepG2 cells assessed as accumulation at S phase at 5 uM measured after 48 hrs by propidium iodide staining based flow cytometry (reference value: 30.18%). Format: functional.
Assay [21] deals with HepG2. Briefly: Antiproliferative activity against human HepG2 cells assessed as cell viability at 0.5 uM measured after 5 days by MTT assay relative to control. The note with it: HepG2, 120 h, time 5 day, read-out: Activity. Format: functional. A digest of the protocol: as §4

In the case of `CC(C)(C)n1cc2c(n1)C(=O)CC1(CCN(C(=O)c3cc(-c4ccncc4)nc4ccccc34)CC1)O2`, the Activity in the assay with HepG2 [1] is 6.48%; in the assay on HepG2 [2], 88.61%; with HepG2 [4] it was 6.46%; in the assay on HepG2 [5], 21.46%; in the assay on HepG2 [8], 11.6%; with HepG2 [11], “Dose-dependent effect”. Also, the Activity with HepG2 [12] was 32.6%; in the assay on HepG2 [13], “Dose-dependent effect”; in the assay on HepG2 [18] it was “Dose-dependent effect”; in the assay with HepG2 [19] it was “Dose-dependent effect”; with HepG2 [20] it was 14.71%. The inhibition (in general, the drop in the measured response relative to a control, in per cent) at Acetyl-CoA carboxylase 1 [3] is 36.7%; on Acetyl-CoA carboxylase 1 [7], 100%; at Acetyl-CoA carboxylase 1 [15], “Dose-dependent effect”; on Acetyl-CoA carboxylase 1 [16], 86.2%. For the same compound, the CI with HepG2 [6] was 0.599; in the assay with HepG2 [10] it was 0.713; with HepG2 [17] it was 0.816. The pIC50 (usually the IC50 on a negative log10 scale, so that one unit is a factor of ten) on Acetyl-CoA carboxylase 1 [9] was 7.95; in the assay on A549 it was 6.26. For the same compound, the inhibition of growth at 10 µM in the assay on MDA-MB-231 was found to be 72.2%. The viability at 0.5 µM in the assay on HepG2 [14] is 68.9%; in the assay with HepG2 [21] it was 33.1%.
